High-throughput results (PubChem BioAssay)
Dyrk1A ADPGlo – blocks rat Dyrk1A kinase activity; 310,000 compounds, 0.43% hits; ADP-Glo luminescence, NFATc1 peptide; Q63470; inhibition, % at 12.5 µM; AID 504441; in the data active = inhibition above about 50%;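 also: plate controls were vehicle with enzyme for no effect and no enzyme for full effect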
CAL PDZ FP-1 – inhibitors of human CAL PDZ peptide binding. Q9HD26. purified CAL PDZ, TMR-peptide fluorescence polarization, 1 h. inhibition, % at 24.9 µM. 300,000 compounds, 0.92% hits. AID 602252;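 active = mean inhibition of at least 30% with at least half of replicates also reaching 30%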;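 also: 0% = DMSO neutral control and 100% = excess unlabeled competitor peptide PRC23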
CAL PDZ FP-2 – inhibitors of human CAL PDZ peptide binding; Q9HD26; purified CAL PDZ, TMR-peptide fluorescence polarization, 1 h; inhibition, % at 20 µM; 330,000 compounds, 0.02% hits; AID 504414;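 active = highest replicate inhibition of at least 40%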;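 also: plate controls were DMSO neutral control wells for no effect and unlabeled competitor peptide control wells for full effect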
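Assay system – tagged CAL PDZ protein CerCALP, purified · Timing – 1 h at RT · Compound – single point, 20 µM · Measured by – fluorescence polarization from S- and P-plane intensities, G-factor corrected · Evaluation – inhibition from polarization loss · Probe or stimulus – TMR reporter peptide T*-PRC34 · Buffer or medium – pH 7.4 phosphate-saline buffer, reducing agent, detergent, IgG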
Rtt109 HAT inh – blocks Candida albicans Rtt109/Vps75 acetyltransferase activity | purified Rtt109/Vps75, ThioGlo CoA-SH fluorescence, 4 h | inhibition, % at 34.9 µM | 330,000 compounds, 0.16% hits | AID 540336;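 active = inhibition of at least 50% in every replicate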
Target sequence (Q5AAJ8 whole entry, looked up): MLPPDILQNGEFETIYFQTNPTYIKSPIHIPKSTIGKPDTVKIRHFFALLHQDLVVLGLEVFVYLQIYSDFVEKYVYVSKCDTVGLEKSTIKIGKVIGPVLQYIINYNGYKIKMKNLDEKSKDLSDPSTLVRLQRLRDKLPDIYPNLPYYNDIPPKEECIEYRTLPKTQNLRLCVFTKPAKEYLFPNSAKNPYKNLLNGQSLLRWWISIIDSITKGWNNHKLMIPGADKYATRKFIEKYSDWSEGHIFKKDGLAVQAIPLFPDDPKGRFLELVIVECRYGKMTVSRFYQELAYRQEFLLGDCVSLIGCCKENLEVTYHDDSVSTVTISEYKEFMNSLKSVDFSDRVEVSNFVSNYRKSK
ALR inh – inhibitors of human sulfhydryl oxidase ALR. purified ALR, DTT oxidation, H2O2 HRP-luminol luminescence. inhibition, % (test concentration not listed). 290,000 compounds, 3.8% hits. AID 485317;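 active = mean replicate inhibition above about 79%, with every replicate also reaching it, limit read from the data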
An asterisk follows results filed as active. Rows were chosen to be rich in hits. Some 4.3% of all compounds tested hit in one or more screens of this group.

`Cc1ccc(/C=N/OC(=O)c2nn(C)cc2Cl)cc1` gave Dyrk1A ADPGlo -2, CAL PDZ FP-1 -7, Rtt109 HAT inh 7 and ALR inh inconclusive.
`Cc1ccc(CSc2nc3sc(C)c(C)c3c(=O)n2Cc2ccco2)cc1` gave Dyrk1A ADPGlo 6, CAL PDZ FP-1 1, CAL PDZ FP-2 -1, Rtt109 HAT inh 8 and ALR inh 97*.
`O=c1c2ccccc2c(/C=N/c2n[nH]c(CCCO)n2)c(O)n1-c1ccccc1Cl` gave Dyrk1A ADPGlo 20, CAL PDZ FP-1 -4, CAL PDZ FP-2 -2, Rtt109 HAT inh 13 and ALR inh 0.
`CC(C(=O)NC(=O)NC1CCCCC1)N1CCN(C(c2ccccc2)c2ccccc2)CC1` (stereo not drawn) gave Dyrk1A ADPGlo 3, CAL PDZ FP-1 -3, CAL PDZ FP-2 -1, Rtt109 HAT inh 4 and ALR inh -11.
COc1ccc(-c2ccc(CCC(=O)O)n2NC(N)=O)cc1 was read as Dyrk1A ADPGlo 10, CAL PDZ FP-1 2, CAL PDZ FP-2 -2, Rtt109 HAT inh -19 and ALR inh 31.
For CCCC1C(C(=O)OCC)=C(C)NC(C)=C1C(=O)OCC the results were Dyrk1A ADPGlo 6, CAL PDZ FP-1 -5, Rtt109 HAT inh 3 and ALR inh 99*.
`CCn1c(SCC(=O)Nc2c(C#N)cnn2-c2ccccc2)nnc1-c1cccs1` gave ALR inh -14.
For CC(=O)Nc1ccc(N2C(=O)CC(Sc3nc4ccccc4s3)C2=O)cc1 (stereo not drawn) the results were Dyrk1A ADPGlo 3, CAL PDZ FP-1 -3, CAL PDZ FP-2 -2, Rtt109 HAT inh 10 and ALR inh inconclusive.
Screening Cc1ccc(C2(C)NC(=O)N(CC(=O)Nc3ccccc3N3CCCC3)C2=O)cc1 (stereo not drawn) returned Dyrk1A ADPGlo 2, CAL PDZ FP-1 1, CAL PDZ FP-2 -3, Rtt109 HAT inh 6 and ALR inh 77*.
For Cc1ccccc1C(=O)c1cccn1CC(=O)NCCC1=CCCCC1 the results were Dyrk1A ADPGlo 1, CAL PDZ FP-1 56*, CAL PDZ FP-2 0, Rtt109 HAT inh -1 and ALR inh 2.
`CSc1nccn1CC(=O)Nc1ccc(F)cc1` gave Dyrk1A ADPGlo 3, CAL PDZ FP-1 0, CAL PDZ FP-2 -1, Rtt109 HAT inh 4 and ALR inh 98*.
For CCCCCn1c(SCC(=O)c2ccccc2)nc2cc(C(=O)NCC3CCCO3)ccc2c1=O (stereo not drawn) the results were Dyrk1A ADPGlo -11, CAL PDZ FP-1 -1, CAL PDZ FP-2 -2 and Rtt109 HAT inh -1.
CC(C)c1ccc(/C=C/C(=O)NC(=S)Nc2ccc(CN3CCOCC3)cc2)cc1 was read as Dyrk1A ADPGlo -18, CAL PDZ FP-1 -2, CAL PDZ FP-2 -3 and ALR inh 48.
For COc1ccc(CCN2C(=O)CC(Nc3ccc(N4CCOCC4)cc3)C2=O)cc1OC (stereo not drawn) the results were Dyrk1A ADPGlo 7, CAL PDZ FP-1 1, CAL PDZ FP-2 0, Rtt109 HAT inh 4 and ALR inh 99*.
`O=C(NCC(=O)N1CCN(c2ccccc2O)CC1)c1ccc(Br)o1` gave Dyrk1A ADPGlo -5, CAL PDZ FP-1 1, CAL PDZ FP-2 -1, Rtt109 HAT inh 6 and ALR inh 99*.
`Cc1csc(SCC(=O)Nc2ccccc2)n1` gave Dyrk1A ADPGlo 13, CAL PDZ FP-2 0, Rtt109 HAT inh -8 and ALR inh 25.
`O=c1c([N+](=O)[O-])c(O)c2ccccc2n1Cc1ccccc1` gave Dyrk1A ADPGlo 5, CAL PDZ FP-1 -5, CAL PDZ FP-2 -3, Rtt109 HAT inh 4 and ALR inh 99*.
For Cc1csc(=O)n1CCC(=O)OCC(=O)Nc1cc([N+](=O)[O-])ccc1Cl the results were Dyrk1A ADPGlo 5, CAL PDZ FP-1 -3, CAL PDZ FP-2 -2, Rtt109 HAT inh -4 and ALR inh 4.
N#C/C(=C\c1ccc(C(=O)O)cc1)S(=O)(=O)c1cc(Br)ccc1Br was read as Dyrk1A ADPGlo 0, CAL PDZ FP-1 1, CAL PDZ FP-2 -1, Rtt109 HAT inh -2 and ALR inh 92*.
O=C(c1ccc(Cl)cc1)N1CCN(c2cccc3[nH]ccc23)CC1 was read as Dyrk1A ADPGlo -3, CAL PDZ FP-1 -4, CAL PDZ FP-2 0, Rtt109 HAT inh 0 and ALR inh 97*.
`CCC1CCC/C1=N\NC(=O)c1cc(C)[nH]n1` (stereo not drawn) gave CAL PDZ FP-1 -1, CAL PDZ FP-2 -2 and ALR inh 28.
